Most compounds without a hit are left out; they make up all but 2.4% or so of the library.
Scp1 inh: Scp-1 phosphatase inhibitors, primary screen, biochemical, colorimetric, uHTS; AID 493091, 2011; Carboxy-terminal domain RNA polymerase II polypeptide A small phosphatase 1 (Homo …; inhibition, % at 20 µM; Recombinant Scp1, phosphopeptide, malachite green phosphate absorbance; 340,000 compounds, 0.88% hits;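 active = inhibition above about 50% at 20 µM, limit read from the data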;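 note: plate controls were DMSO wells with enzyme for no effect and wells lacking enzyme for full effect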
Target sequence (Q9GZU7 76-261 limits assumed): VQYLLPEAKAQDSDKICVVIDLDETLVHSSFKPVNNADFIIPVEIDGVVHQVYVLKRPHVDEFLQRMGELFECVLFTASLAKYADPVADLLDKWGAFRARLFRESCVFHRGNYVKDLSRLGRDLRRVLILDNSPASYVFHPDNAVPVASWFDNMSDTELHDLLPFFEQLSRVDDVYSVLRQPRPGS
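Test system – truncated SCP-1 phosphatase (76-261aa) · Reagent – Phosphorylated 17-residue peptide substrate · Incubation – 45 min room-temperature reaction, 5 min colour, 30 min stabiliser · Detection – colorimetric phosphate reagent with accelerator and stabiliser, absorbance at 630 nm · Measure – % inhibition at 20 µM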
SUMO1 PPI mod: modulators of SUMO1 protein-protein interactions, primary screen, biochemical, uHTS. inhibition, % at 20 µM. Small ubiquitin-related modifier 1 (Homo sapiens), P63165. SUMO1 binding to a labelled peptide, TR-FRET, 1 h. 360,000 compounds, 0.33% hits. AID 602429, 2012; in the data active = inhibition above about 37%
Target sequence (P63165 whole entry, looked up): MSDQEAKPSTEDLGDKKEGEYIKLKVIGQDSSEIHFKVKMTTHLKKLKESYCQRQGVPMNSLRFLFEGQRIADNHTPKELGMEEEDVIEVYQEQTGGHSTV
DNMT1 block: human DNMT1 methyltransferase inhibitors, primary screen, biochemical, molecular beacon, fluorescence, HinP1I cleavage, uHTS | inhibition (reported as % activation of signal), % at 10 µM | 360,000 compounds, 0.83% hits; in the data active = inhibition above about 50%
STEP block: STEP phosphatase inhibitors, primary screen, biochemical, fluorescence intensity, uHTS; Tyrosine-protein phosphatase non-receptor type 5 (Homo sapiens), P54829; recombinant STEP, OMFP fluorogenic substrate; inhibition, % at 20 µM; 360,000 compounds, 0.25% hits; AID 588621, 2011;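 active = inhibition at 20 µM, scaled per plate between control wells, above about 37%, limit read from the data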;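 note: 0% = DMSO with enzyme and substrate and 100% = substrate only without enzyme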
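Also added – OMFP at 25 µM · Test system – STEP tyrosine phosphatase · Technique – FITC-channel fluorescence of OMFP product · Schedule – 20 min at room temperature, dark · Evaluation – control-normalized % inhibition with plate pattern correction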
NadD block: inhibitors of S. aureus NadD, primary screen, biochemical, colorimetric, uHTS; 360,000 compounds, 0.78% hits; inhibition, % at 20 µM; Nicotinate-nucleotide adenylyltransferase NadD (Staphylococcus aureus N315); purified NadD enzyme, colorimetric absorbance read-out; AID 602399, 2012; in the data active = inhibition above about 26%
LMPTP block: LMPTP phosphatase inhibitors, primary screen, biochemical, fluorescence intensity, uHTS | 360,000 compounds, 0.22% hits | recombinant LMPTP-A, OMFP fluorogenic substrate | inhibition, % at 20 µM | Low molecular weight phosphotyrosine protein phosphatase (Homo sapiens), P24666 | AID 651560, 2012;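 active = compounds that cut the enzyme signal by at least half of the control window in the single-dose screen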;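 note: plate controls were DMSO wells with enzyme plus substrate for no effect and substrate without enzyme for full effect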
Target sequence (P24666 whole entry, looked up): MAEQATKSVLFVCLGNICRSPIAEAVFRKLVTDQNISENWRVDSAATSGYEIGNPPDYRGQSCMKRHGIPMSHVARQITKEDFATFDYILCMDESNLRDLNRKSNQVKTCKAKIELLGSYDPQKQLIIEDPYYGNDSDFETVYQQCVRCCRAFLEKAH
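material = LMPTP-A | quantity = 0.625 nM enzyme | reagent = OMFP substrate, 400 µM final | buffer or medium = Bis-Tris pH 6.0, DTT, detergent | detection = endpoint fluorescence intensity from OMFP dephosphorylation | dosing = single 20 µM dose | read-out basis = % inhibition relative to no-enzyme and uninhibited control wells | control set = no-enzyme and uninhibited controls | timing = 50 min at room temperature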
Scp-1 conf: Scp-1 phosphatase inhibitors, retest, confirmation, biochemical, colorimetric, single concentration | inhibition, % at 20 µM | AID 540281, 2011 | 2,500 compounds, 61% hits | shares compounds with Scp1 inh | recombinant SCP-1 catalytic domain, phosphate release, malachite green absorbance;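 note: plate controls were DMSO with enzyme for no effect and buffer wells lacking enzyme for full effect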
MG interference: colorimetric readout interference by compounds, confirmation, artefact control for Scp-1 inhibitor project, biochemical, single concentration; shares compounds with Scp1 inh; Colorimetric interference counterscreen, malachite green absorbance 630 nm; apparent inhibition (interference), % at 20 µM; 2,500 tested, under 10 active; AID 540313, 2011;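 note: compounds added after enzyme reaction finished so only phosphate colour detection is probed; plate controls were DMSO wells with completed Scp-1 reaction for no effect and substrate wells lacking enzyme for full effect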
Scp1 DSF: Scp-1 binding by thermal shift, confirmation, orthogonal assay for Scp-1 inhibitor project, biophysical, differential scanning fluorimetry; 1,500 compounds, 25% hits; AID 540329, 2011; Recombinant SCP1, Sypro Orange thermal shift Tm; shares compounds with Scp1 inh; thermal shift relative to vanadate control, % at 40 µM;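 active = substances whose mean melting-temperature shift, as a percentage of the reference inhibitor's shift, reaches about 5.3%, limit read from the data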;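 note: 0% = Tm of DMSO wells and 100% = Tm with sodium orthovanadate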
Numbers without * were called inactive; . = no result shown.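 Rule for the calls, unless noted: active = inhibition of at least 30% at 20 µM; inactive = the rest.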

SMILES	Scp1 inh	SUMO1 PPI mod	DNMT1 block	STEP block	NadD block	LMPTP block	Scp-1 conf	MG interference	others
O=C(CSc1nc2ncc(Cl)cc2[nH]1)N1CCC(Cc2ccccc2)CC1	-3	0	14	4	2	0	.	.
COc1cccc(NC(=O)C2CCCCC2)c1	70*	-1	2	1	-9	0	0	-10
CC(C)[C@H](NS(=O)(=O)c1cccc(Cl)c1)C(=O)OCC(=O)NC(=O)CN1CCCC1=O	57*	6	38	18	-3	9	42*	-12	Scp1 DSF=-5
CCOC(=O)CN1C(=O)N[C@@H](c2cccs2)C(C(=O)OC)=C1C	58*	1	3	3	-7	-1	-6	-9
COc1ccc(C2C(C#N)=C(N)OC3=C2C(=O)CC(C)(C)C3)c(OC)c1OC (stereo not given)	51*	0	-1	0	-2	-2	-16	-13
COc1ccc(-c2nonc2NC(=O)c2ccco2)cc1OC	58*	-3	2	-4	-2	-1	-14	-16
CCCn1c(N2CCN(CC(=O)c3c[nH]c4ccccc34)CC2)nc2c1c(=O)[nH]c(=O)n2C	99*	1	-7	-2	19	-3	-11	-7
O=C(Nc1cccc(S(=O)(=O)NC2=NCCCCC2)c1)c1cc(-c2ccccc2)nc2ccccc12	0	-11	1	-2	17	2	.	.
COc1cc(/C=N/NC(=O)c2cccc([N+](=O)[O-])c2)ccc1O	89*	-15	0	-5	-3	-1	-14	-13
Nc1nonc1-n1nnc(C(=O)N/N=C/c2ccc(OCc3ccccc3)cc2)c1COc1ccc(F)cc1	-7	-4	0	0	24	3	.	.
C[C@H](CO)N1C[C@H](C)[C@@H](CN(C)C(=O)Nc2ccccc2)Oc2ccc(NC(=O)Nc3ccccc3)cc2C1=O	71*	5	-1	-1	13	0	15	-11
NC1=NC[C@H](Cc2ccccc2)N1CCCCC1CCCCC1	14	-51	25	3	3	0	.	.
O=C(CCCn1c(=S)[nH]c2cc3c(cc2c1=O)OCO3)N1CCN(c2ccc(F)cc2)CC1	-10	-3	-3	6	22	1	.	.
Cc1ccc[n+](CC(=O)Nc2cc(C(F)(F)F)ccc2N2CCOCC2)c1	55*	-2	2	-4	-3	-2	-18	-19
O=C(Nc1ccc(NC(=S)NC(=O)c2cccs2)cc1)c1ccccc1	-19	0	-5	1	1	-2	.	.
COc1ccc(NC(=O)CN(C)C(=O)c2cc3c(s2)CCC3)cc1	86*	76*	97*	23	9	64*	.	.
CC(=O)NC(c1ccccc1)c1nc(-c2cccs2)cs1 (stereo not given)	.	-8	1	-2	0	0	.	.
CCc1noc(C)c1C(=O)Nc1cc(C(F)(F)F)ccc1-n1cncn1	65*	-1	0	2	1	-2	-7	-8
NC(=O)COC(=O)/C=C/c1cccc(Br)c1	-3	0	-1	0	-7	0	.	.
CCOC(=O)Cc1csc(NC(=O)CSc2nc(N)c3c(C)c(C)sc3n2)n1	-2	3	-15	-1	-1	1	.	.
CC(C)(C)NC(=S)NC(C)(C)C	-10	0	-1	2	-4	-1	.	.
O=c1o[nH]c(-c2ccccc2)c1-c1ccccc1	-7	6	-3	1	1	0	.	.
CC(/C=C/c1ccco1)=N\NC(=O)c1cccnc1	55*	-6	-6	-2	6	0	33*	-11	Scp1 DSF=-16
CSc1nc2n(n1)C(c1cccc(F)c1)C(C(=O)Nc1ccc(C)cc1C)=C(C)N2 (stereo not given)	-12	-1	38	-8	1	-3	.	.
CCOC(=O)CN1C(=O)N[C@@H](c2cccc(C(F)(F)F)c2)[C@H](C(C)=O)[C@H]1C	-8	5	2	3	-5	-1	.	.
SMILES	Scp1 inh	SUMO1 PPI mod	DNMT1 block	STEP block	NadD block	LMPTP block	Scp-1 conf	MG interference	others
COC(=O)c1c(N)[nH]c(C(=O)c2ccccc2)c1-c1ccccc1Br	.	-1	.	.	-5	0	.	.
CCCC(=O)N1CCN(c2ccc(NC(=S)NC(=O)c3cccc(C)c3)cc2)CC1	-5	3	-2	4	-2	0	.	.
c1ccc(-c2nn3c(-c4ccco4)nnc3s2)nc1	4	17	0	6	-2	1	.	.
CN(C[C@H](CC1CCCCC1)N(C[C@H](Cc1ccccc1)N(CCc1ccccc1)N=O)N=O)N=O	-6	1	5	1	-6	3	.	.
CC1C(=O)Nc2ccc(S(=O)(=O)NCc3ccc(Cl)cc3)cc2NC1=O (stereo not given)	12	-2	4	2	1	-2	12	2
COc1ccccc1N=NNc1ccccc1OC	.	-57	0	3	-5	4	.	.
Cc1ccc(C(=O)O)cc1NC(=O)c1ccc2c(c1)C(=O)N(c1ccc([N+](=O)[O-])cc1)C2=O	67*	-20	2	15	-1	7	62*	-4	Scp1 DSF=4
COC(=O)c1ccccc1NC(=O)[C@@H]1CCC(=O)N1C1OC(=O)c2c1ccc(OC)c2OC (stereo not given in full)	-4	-3	-4	1	4	0	.	.
N=C1/C(=C/c2ccc(-c3cccc(C(=O)O)c3)o2)C(=O)N=C2SC(CC(=O)N3CCOCC3)=NN12	79*	33	56*	25	6	2	58*	-13	Scp1 DSF=2
COC(=O)c1c(NC(=O)COC(=O)[C@@H](NS(=O)(=O)c2cccc(Cl)c2)C(C)C)sc2c1CCC2	-12	-2	-8	0	11	2	.	.

From PubChem BioAssay
